Data: ChEMBL document CHEMBL2331445, “Chemical, biochemical and microbiological properties of a brominated nitrovinylfuran with broad-spectrum antibacterial activity” (Bioorg Med Chem, 2013)
pIC50: −log10 of the molar value. Converted amounts (≈) assume the structure as drawn. The source made the active and inactive calls. The rule behind the calls is not given here.

Experiments:
[1] = Cytotoxicity against human SW707 cells after 72 hrs by crystal violet staining method; assay type: ADME, cell-based; conditions: SW707, 72 h
[2] = system: CAPAN-1; assay: Cytotoxicity against human Capan1 cells after 72 hrs by crystal violet staining method; assay type: ADME, cell-based; conditions: CAPAN-1, 72 h
[3] = system: Ca-Ski; assay: Cytotoxicity against human CaSki cells after 72 hrs by crystal violet staining method; assay type: ADME, cell-based
[4] = system: Calu-6; assay: Cytotoxicity against human Calu6 cells after 72 hrs by crystal violet staining method; assay type: ADME, cell-based; conditions: Calu-6, 72 h
[5] = system: MeWo; assay: Cytotoxicity against human MeWo cells after 72 hrs by crystal violet staining method; assay type: ADME, cell-based
[6] = system: A-431; assay: Cytotoxicity against human A431 cells after 72 hrs by crystal violet staining method; assay type: ADME, cell-based; conditions: A-431, 72 h
[7] = Cytotoxicity against human Flow 2002 cells after 72 hrs by crystal violet staining method; assay type: ADME, cell-based; conditions: Flow 2002, 72 h
[8] = system: HaCaT; assay: Cytotoxicity against human HaCaT cells after 72 hrs by crystal violet staining method; assay type: ADME, cell-based
[9] = system: Staphylococcus aureus; assay: microbe, parasite or virus in culture; assay type: functional; conditions: NCTC 10442
[10] = system: Staphylococcus aureus; assay: microbe, parasite or virus in culture; assay type: functional; conditions: ATCC 25923
[11] = Inhibition of Staphylococcus aureus MurA2 expressed in Escherichia coli BL21(lambdaDE3) using UNAG and PEP as substrate incubated for 10 mins prior to PEP addition measured after 60 mins by spectrophotometric analysis; conditions: for pIC50: read-out: IC50
[12] = Inhibition of Pseudomonas aeruginosa MurA expressed in Escherichia coli BL21(lambdaDE3) using UNAG and PEP as substrate incubated for 10 mins prior to PEP addition measured after 60 mins by spectrophotometric analysis; conditions: for pIC50: read-out: IC50
[13] = target: UDP-N-acetylglucosamine 1-carboxyvinyltransferase (Escherichia coli K-12, UniProt P0A749, C115D); assay: Inhibition of Escherichia coli MurA C115D mutant expressed in Escherichia coli BL21(lambdaDE3) using UNAG and PEP as substrate incubated for 10 mins prior to PEP addition measured after 60 mins by spectrophotometric analysis; conditions: for pIC50: read-out: IC50
[14] = target: T1, UDP-N-acetylglucosamine 1-carboxyvinyltransferase (Escherichia coli K-12, UniProt P0A749); assay: Inhibition of Escherichia coli MurA expressed in Escherichia coli BL21(lambdaDE3) using UNAG and PEP as substrate incubated for 10 mins prior to PEP addition measured after 60 mins by spectrophotometric analysis; conditions: for pIC50: read-out: IC50
[15] = system: Pseudomonas aeruginosa; assay: microbe, parasite or virus in culture; assay type: functional; conditions: ATCC 27853
[16] = system: Escherichia coli; assay: microbe, parasite or virus in culture; assay type: functional; conditions: ATCC 25922
[17] = Induction of GSSG formation in citrate buffer at 100 uM by RP-LC/MS analysis
[18] = Induction of GSH-adduct formation in citrate buffer at100 uM by RP-LC/MS analysis; conditions: 100 µM
[19] = system: Dengue virus; conditions: at 50 µM
[20] = target: Prothrombin (Homo sapiens) (UniProt P00734); conditions: at 25 µM
[21] = target: Methionine aminopeptidase 2 (Homo sapiens) (UniProt P50579); conditions: at 10 µM
[22] = target: Methionine aminopeptidase 1 (Homo sapiens) (UniProt P53582); conditions: at 10 µM
[23] = system: Escherichia coli; conditions: at 10 µM
[24] = target: T1, UDP-N-acetylglucosamine 1-carboxyvinyltransferase; assay: Induction of Escherichia coli MurA-mediated 2-bromo-5-(2-nitrovinyl)furan formation assessed as enzyme-(R)-methyl 3-mercapto-2-(6-methoxy-2-oxo-2H-chromene-3-carboxamido)propanoate adduct level at 200 to 300 uM after 1 hr by SDS-PAGE analysis
In short: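 E. coli MurA was incubated with the fluorescent coumarin cysteine thiol, with or without test compound. After 1 h, aliquots were quenched in non-reducing Laemmli buffer (one sample in reducing buffer), heated to 95 °C for 3 min and run on 12% SDS-PAGE. Protein-bound fluorophore was imaged at 365 nm excitation.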

[25] = Drug degradation assessed as 5-bromofuran-2-carbaldehyde formation at 100 uM by HPLC-UV analysis in absence of MurA; assay type: physicochemical
In short: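 Test compound (100 µM) was held under standard MurA assay buffer conditions without enzyme, then stopped at several time points. HPLC-UV used a C18 column, 37 °C, and a 0.1% TFA water/acetonitrile gradient. Aldehyde formation was followed at 290 nm.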

[26] = system: UDP-N-acetylglucosamine 1-carboxyvinyltransferase (Escherichia coli K-12), P0A749 [C115D]; assay: Inhibition of Escherichia coli MurA C115D mutant expressed in Escherichia coli BL21(lambdaDE3) using UNAG and PEP as substrate at 50 to 500 uM incubated for 30 mins by 2,2'-dithiopyridine based spectrophotometric analysis
In short: (§1)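 MurA (wild-type or C115D) was incubated with test compound at an equimolar ratio or 10-fold excess in 50 mM Tris pH 7.8 at room temperature for 30 min. 2,2'-Dithiodipyridine was then added in 0.5 M citrate pH 4 with 6 M urea for 30 min and quenched with 4% TFA. 2-Thiopyridone was measured by HPLC at 342 nm against a compound-free control.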

[27] = target: UDP-N-acetylglucosamine 1-carboxyvinyltransferase (Escherichia coli K-12) (UniProt P0A749); assay: Inhibition of Escherichia coli MurA expressed in Escherichia coli BL21(lambdaDE3) using UNAG and PEP as substrate at 50 to 500 uM incubated for 30 mins by 2,2'-dithiopyridine based spectrophotometric analysis; in short: as §1
[28] = Prodrug activation in citrate buffer assessed as debromination at 100 uM at pH 6 in presence of GSH; assay type: physicochemical; conditions: pH 6, 100 µM
In short: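 Inhibitor and glutathione, each at 100 µM final, in 50 mM sodium citrate pH 6.0. Aliquots were withdrawn every 30 s for 3 min and at 4 and 5 min, quenched, and analysed by reversed-phase HPLC-UV.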

[29] = Half life of the compound in Muller-Hinton medium at 100 uM at pH 5.8; assay type: physicochemical
In short: (§2)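 Compound (100 µM) was dissolved in Müller-Hinton medium (pH 7.2, or adjusted to pH 5.8) and aliquots were injected onto HPLC at different time points. Parent disappearance was read at 390 nm. Half-life came from a first-order plot of log peak area versus time, t1/2 = ln2/kobs.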

[30] = Drug degradation in Muller-Hinton medium assessed as disappearance of parent compound at 100 uM at pH 7.2 by HPLC-UV analysis; assay type: physicochemical; conditions: buffer, pH 7.2, 100 µM; TDE = time-dependent effect; in short: as §2
[31] = Half life of the compound in Muller-Hinton medium at 100 uM at pH 7.2; assay type: physicochemical; in short: as §2
[32] = Half life of the compound in citrate buffer at pH 6
[33] = Half life of the compound in tris buffer at pH 7.8
[34] = Cytotoxicity against human lymphoblastoid cells assessed as cell vaibility at 3.4 uM; assay type: cell-based; conditions: read-out: Activity
[35] = target: UDP-N-acetylglucosamine 1-carboxyvinyltransferase (Escherichia coli K-12) (UniProt P0A749); assay: Irreversible inhibition of Escherichia coli MurA expressed in Escherichia coli BL21(lambdaDE3) using UNAG and PEP as substrate at 1.25 uM incubated up to 80 min prior to PEP addition measured after 60 mins by spectrophotometric analysis; conditions: TDE = time-dependent effect
In short: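 Phosphate-release MurA assay: 12 nM E. coli MurA, 250 µM UNAG, 125 µM PEP, 25 mM Tris pH 7.8, 0.1% BSA, 37 °C. The pre-incubation period of inhibitor with enzyme was varied before PEP addition. Reaction ran 60 min, was stopped with malachite green reagent, and read at 620 nm.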

[36] = target: UDP-N-acetylglucosamine 1-carboxyvinyltransferase (Escherichia coli K-12) (UniProt P0A749); assay: Inhibition of Escherichia coli MurA expressed in Escherichia coli BL21(lambdaDE3) using UNAG and PEP as substrate at 5 uM incubated for 10 mins […] measured after 60 mins by spectrophotometric analysis
In short: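 MurA (12 nM) was pre-incubated with UNAG and inhibitor for 10 min at 37 °C, and the reaction was started with PEP. Final conditions: UNAG 250 µM, PEP 125 µM, 25 mM Tris pH 7.8, 0.1% BSA, 1% DMSO. After 60 min at 37 °C, malachite green/molybdate reagent was added and phosphate was read at 620 nm after 10 min. Run in triplicate.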

[37] = Cytotoxicity against human lymphoblastoid cells assessed as cell vaibility at 46 uM; assay type: cell-based; conditions: read-out: Activity

UDP-N-acetylglucosamine 1-carboxyvinyltransferase (Escherichia coli K-12), sequence (P0A749 whole entry): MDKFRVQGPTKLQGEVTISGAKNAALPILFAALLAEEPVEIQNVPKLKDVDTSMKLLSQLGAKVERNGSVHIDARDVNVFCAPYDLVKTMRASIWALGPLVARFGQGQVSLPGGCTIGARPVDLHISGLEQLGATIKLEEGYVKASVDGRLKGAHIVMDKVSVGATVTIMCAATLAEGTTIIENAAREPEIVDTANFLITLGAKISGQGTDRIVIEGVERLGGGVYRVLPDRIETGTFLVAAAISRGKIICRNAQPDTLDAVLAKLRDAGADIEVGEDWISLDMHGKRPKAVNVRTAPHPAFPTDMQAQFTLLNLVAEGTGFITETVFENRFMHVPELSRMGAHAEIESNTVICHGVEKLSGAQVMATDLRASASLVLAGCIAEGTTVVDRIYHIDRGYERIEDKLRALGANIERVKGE
T1 sequence (P0A749 whole entry): as above
Methionine aminopeptidase 2 (Homo sapiens), sequence (P50579 2-478 limits assumed): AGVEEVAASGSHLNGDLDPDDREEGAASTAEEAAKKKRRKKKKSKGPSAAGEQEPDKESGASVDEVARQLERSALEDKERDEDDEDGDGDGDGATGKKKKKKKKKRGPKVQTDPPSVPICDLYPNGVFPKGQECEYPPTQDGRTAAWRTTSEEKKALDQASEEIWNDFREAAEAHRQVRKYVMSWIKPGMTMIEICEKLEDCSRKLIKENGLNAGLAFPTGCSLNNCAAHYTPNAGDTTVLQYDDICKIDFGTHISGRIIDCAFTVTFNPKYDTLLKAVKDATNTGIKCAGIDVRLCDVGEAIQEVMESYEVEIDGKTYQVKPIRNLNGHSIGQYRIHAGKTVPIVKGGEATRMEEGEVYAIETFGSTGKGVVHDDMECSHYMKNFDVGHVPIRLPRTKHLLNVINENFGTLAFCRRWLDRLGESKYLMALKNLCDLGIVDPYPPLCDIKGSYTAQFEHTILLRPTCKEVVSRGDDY
UDP-N-acetylglucosamine 1-carboxyvinyltransferase (Escherichia coli K-12, UniProt P0A749, C115D), sequence (P0A749 whole entry C115D): as the sequence (P0A749 whole entry) above, with C115D counted along it
UDP-N-acetylglucosamine 1-carboxyvinyltransferase (Escherichia coli K-12), P0A749 [C115D], sequence (P0A749 whole entry C115D): as the sequence (P0A749 whole entry) above, with C115D counted along it

Row | SMILES | pIC50 [1] | pIC50 [2] | pIC50 [3] | pIC50 [4] | pIC50 [5] | pIC50 [6] | pIC50 [7] | pIC50 [8] | MIC [9] [µg/mL] | MIC [10] [µg/mL] | MIC [15] [µg/mL] | MIC [16] [µg/mL] | Activity [17] | Activity [18] | inhibition [19] | inhibition [20] | inhibition [21] | inhibition [22] | inhibition [23] | pIC50 [11] | other results
1 | O=Cc1ccc(Br)o1 | ≤ 4.00 | ≤ 4.00 | ≤ 4.00 | ≤ 4.00 | ≤ 4.00 | ≤ 4.00 | ≤ 4.00 | ≤ 4.00 | > 32 | > 32 | > 32 | > 32 | Active | Active | inactive | inactive | inactive | inactive | inactive | – | IC50 [11]: Not Active; IC50 [12]: Not Active; IC50 [13]: Not Active; IC50 [14]: Not Active
2 | O=[N+]([O-])/C(Br)=C/c1ccc(Br)o1 | 4.33 | 4.44 | 4.30 | 5.00 | 4.37 | 4.62 | 5.05 | 4.48 | 4 (≈ 13.5 µM) | 4 (≈ 13.5 µM) | 2 (≈ 6.74 µM) | 4 (≈ 13.5 µM) | Not Active | Not Active | 12% | 8% | 13% | inactive | 85% | 5.41 | pIC50 [12]: 5.55; pIC50 [13]: 4.73; pIC50 [14]: 5.55; Drug metabolism [24]: Active; Stability [25]: Unstable; inhibition [26]: Active; inhibition [27]: Active; Drug metabolism [28]: Active; half-life at 100 µM [29]: 1 h; Drug degradation [30]: tde; half-life at 100 µM [31]: 8 min; half-life [32]: 6 h; half-life [33]: 0.5 h; viability at 3.4 µM [34]: > 70%; inhibition [35]: tde; inhibition [36]: Active
3 | O=[N+]([O-])/C=C/c1ccc(Br)o1 | 4.66 | 4.72 | 4.74 | 5.30 | 4.68 | 4.92 | 5.22 | 4.82 | 2 (≈ 9.17 µM) | 2 (≈ 9.17 µM) | 4 (≈ 18.3 µM) | 2 (≈ 9.17 µM) | Active | Not Active | 26% | 19% | 7% | inactive | 30% | 4.68 | pIC50 [12]: 4.69; pIC50 [13]: 4.62; pIC50 [14]: 4.56; half-life [32]: 116 h; half-life [33]: 58 h; viability at 46 µM [37]: > 70%
